According to publication PMC4827872 (Chemical research in toxicology, 2015):
Where two headings read alike, the source gives them in different places. Where a SMILES comes first, the peptide text is derived from it. The star is where a group is joined. Cbz = O=C(OCc1ccccc1)*

Tests used:
DIO2 [1] = target: T1, DIO2 (Homo sapiens, UniProt Q92813); experiment: DIO2 activity in H4 glioma cells exposed to PBDEs/OH-BDEs; format: cell-based; settings: for decrease in DIO2 activity with MG132 coexposure: plus 10 µM MG132; for Significant DIO2 Effects in H4 Cells (%Ctrl): at the lowest dose that significantly decreased DIO2 activity
T1 sequence (Q92813 1-273): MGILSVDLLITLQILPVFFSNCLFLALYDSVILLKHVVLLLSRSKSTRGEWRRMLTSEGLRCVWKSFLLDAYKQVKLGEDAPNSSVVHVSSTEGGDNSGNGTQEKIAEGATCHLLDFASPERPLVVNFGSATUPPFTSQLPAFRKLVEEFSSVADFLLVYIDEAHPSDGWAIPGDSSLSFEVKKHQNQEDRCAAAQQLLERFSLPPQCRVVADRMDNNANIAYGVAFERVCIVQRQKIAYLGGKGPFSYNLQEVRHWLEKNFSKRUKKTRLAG

DIO2 [2] = target: T1, DIO2; experiment: DIO2 activity in primary human astrocyte cells exposed to test compounds; format: cell-based
In short: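 Primary human astrocytes were grown on gelatin-coated dishes, moved to serum-free A-DMEM (30 nM selenium) 24 h before use, and induced with 10 µM forskolin. Exposure was 6 h (0.1% DMSO), with 100 nM rT3 as positive control. Microsomes (100,000×g, 60 min) were incubated 75 min at 37°C with DTT/EDTA/glycerol buffer. Net T3 was measured by LC/MS/MS (fmol min−1 mg protein−1) and expressed as % vehicle control; n=8 from 2 experiments.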

DIO2 [3] = target: T1, DIO2; experiment: In vitro DIO2 kinetics and inhibition in microsomal preparations of H4 cells; format: biochemical; settings: for concentrations at which DIO2 activity was inhibited / Vmax of DIO2 with inhibitor added: H4 microsomes; for concentrations at which DIO2 activity was inhibited: 2 nM T4
DIO2 mRNA = DIO2 mRNA expression; format: cell-based, human; settings: 6 h; for DIO2 mRNA expression level vs control: 3 doses
cultured cells [4] = experiment: Cell viability; format: cell-based; settings: for significant effects on viability: any doses less than 7.5 µM, 24 h; for decrease in viability: 5 µM, 24 h exposure
cultured cells [5] = experiment: Cell membrane damage; format: cell-based; settings: 24 h; for significant effects on membrane damage: any doses less than 7.5 µM; for membrane damage vs control: doses less than 50 µM
In short: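 Cells in 96-well plates, switched to serum-free A-DMEM with 30 nM selenium 24 h beforehand, then exposed 24 h to test compound added from 1,000× DMSO stocks (final DMSO 0.1%). Membrane damage was read as glucose-6-phosphate dehydrogenase activity released into the medium. Values were normalized to well DNA content and to DMSO vehicle controls.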

[6] = human serum, cited from earlier work
[7] = Biotransformation assay in cultured cells; format: in vitro ADME, human; settings: cells exposed for up to 48 h; 1 µM
[8] = substrate: NC(Cc1cc(I)c(Oc2cc(I)c(O)c(I)c2)c(I)c1)C(=O)O; experiment: In vitro DIO2 kinetics and inhibition in microsomal preparations of H4 cells; format: biochemical, human; settings: other: H4 microsomal fraction; T4 as substrate; no inhibitor; 37.0 °C
[9] = H4 cells, 500 nM, 6 h, relative to MG132 control
[10] = H4 glioma cells, doses of approximately 1–5 µM (abstract)
[11] = Homo sapiens, read-out: DIO2 mRNA expression ratio relative to the control value of 1.0
[12] = geometric mean or median, ref 53
[13] = geometric mean or median, ref 5
[14] = geometric mean or median, ref 43
[15] = geometric mean or median, ref 52
[16] = calculated assuming serum lipid 6.36 mg mL−1, ref 5
[17] = calculated assuming serum lipid 6.36 mg mL−1, ref 43
[18] = calculated assuming serum lipid 6.36 mg mL−1, ref 52
[19] = H4 cells, 5,000 nM, 6 h exposure
[20] = calculated assuming serum lipid 6.36 mg mL−1, ref 36
[21] = calculated assuming serum lipid 6.36 mg mL−1, ref 53

## N[C@@H](Cc1ccc(Oc2cc(I)c(O)c(I)c2)c(I)c1)C(=O)O [rT3, 3,3’,5’ Triiodothyronine, reference compound]
DIO2 [1]; H4 cells, 100 nM, 6 h, no inhibitor coexposure (Figure 8)
  decrease in DIO2 activity: 55.9% ± 3.6
DIO2 [1]; H4 cells, 100 nM, 6 h
  decrease in DIO2 activity with MG132 coexposure: 25.8 ± 2.3%
DIO2 [2]; primary human astrocytes, 100 nM, 6 h, positive control
  decrease in DIO2 activity: 49.4 ± 4.1%

## Oc1cc(Oc2cc(Br)c(Br)cc2Br)c(Br)cc1Br [5’-OH-BDE-99]
DIO2 [1]; 6 h, read-out: decrease in DIO2 activity, H4 cells, 1,000 nM, 6 h exposure
  inhibition at 1 µM: 57.4 ± 1.2%
DIO2 [1]; 6 h, read-out: decrease in DIO2 activity, H4 cells, 5,000 nM, 6 h exposure
  inhibition at 5 µM: 63.6 ± 2%
DIO2 [1]; 12 h, read-out: decrease in DIO2 activity, H4 cells, 1,000 nM, 12 h exposure
  inhibition at 1 µM: 55.7 ± 5.4%
DIO2 [1]; H4 cells
  lowest dose that significantly decreased DIO2 activity: ~1,000 nM
DIO2 [1]; [9]
  decrease in DIO2 activity with MG132 coexposure: 37.0 ± 2.6%
DIO2 [1]; [10]
  decrease in DIO2 activity: 45–80%
DIO2 [1]
  Significant DIO2 Effects in H4 Cells (%Ctrl): 57.4%
DIO2 [3]
  IC50: 16.6 ± 1.1 µM
  Ki: 7.11 µM
  concentrations at which DIO2 activity was inhibited: > 1 µM
DIO2 [3]; 15 µM 5’-OH-BDE-99 added
  Vmax of DIO2 with inhibitor added: 47.2 ± 8.0 fmol min^−1 mg protein^−1
DIO2 mRNA; [11]
  mrna remaining at 5 µM: 64 ± 12%
Cultured cells [4]
  significant effects on viability: not detected
Cultured cells [5]
  significant effects on membrane damage: not detected
[6]; [12]
  Average Serum Concentration: 22 ng/g lipid

## Brc1ccc(Oc2cc(Br)c(Br)cc2Br)c(Br)c1 [BDE-99]
DIO2 [1]; 6 h, read-out: decrease in DIO2 activity, H4 cells, 500 nM, 6 h exposure
  inhibition at 0.5 µM: 82.9 ± 6.7%
DIO2 [1]; 6 h, read-out: decrease in DIO2 activity, H4 cells, 2,500 nM, 6 h exposure
  inhibition at 2.5 µM: 80.8 ± 4.7%
DIO2 [1]; 12 h, read-out: decrease in DIO2 activity, H4 cells, 500 nM, 12 h exposure
  inhibition at 0.5 µM: 64.6 ± 2.8%
DIO2 [1]; [9]
  decrease in DIO2 activity with MG132 coexposure: 45.5 ± 3.8%
DIO2 [1]; H4 cells, doses of 500 nM or greater (abstract)
  decrease in DIO2 activity: up to 80%
DIO2 [1]
  Significant DIO2 Effects in H4 Cells (%Ctrl): 82.9%
DIO2 [1]; both cell types (primary astrocytes and H4 glioma), exposure for a few hours
  decrease in DIO2 activity: approximately 50%
DIO2 [2]; 6 h, read-out: decrease in DIO2 activity
  inhibition at 0.5 µM: 51.8 ± 8.6%
DIO2 [2]; primary astrocyte cells, doses of 500 nM or greater (abstract)
  decrease in DIO2 activity: 50%
DIO2 [3]
  Ki: 33.3 µM
  concentrations at which DIO2 activity was inhibited: > 1 µM
DIO2 [3]; 20 µM BDE-99 added
  Vmax of DIO2 with inhibitor added: 50.6 ± 5.6 fmol min^−1 mg protein^−1
DIO2 [3]; read-out: maximum inhibition of DIO2
  inhibition at 90 µM: 45%
DIO2 mRNA; [11]
  mrna remaining at 0.5 µM: 63 ± 6%
  mrna remaining at 2.5 µM: 59 ± 10%
Cultured cells [4]
  significant effects on viability: not detected
Cultured cells [5]
  significant effects on membrane damage: not detected
[7]
  metabolites formed in cells or cell culture media: Neither OH-BDEs nor debrominated PBDE metabolites were detected
[6]; [13]
  Average Serum Concentration: 6.39 ng/g lipid
[6]; [14]
  Average Serum Concentration: 3.0 ng/g lipid
[6]; [15]
  Average Serum Concentration: 26.1 ng/g lipid
[6]; ref 5
  Maximum Serum Concentration: 225 ng/g lipid
[6]; ref 43
  Maximum Serum Concentration: 33 ng/g lipid
[6]; ref 52
  Maximum Serum Concentration: 1,200 ng/g lipid

## Brc1ccc(Oc2ccc(Br)cc2Br)c(Br)c1 [BDE-47]
DIO2 [1]; H4 cells, any of the exposure concentrations, 6 h exposure
  effect on DIO2 activity: did not significantly alter
DIO2 [1]
  Significant DIO2 Effects in H4 Cells (%Ctrl): None
DIO2 mRNA; H4 cells
  DIO2 mRNA expression level vs control: not significantly different from control
Cultured cells [4]
  significant effects on viability: not detected
Cultured cells [5]
  significant effects on membrane damage: not detected
[6]; [16]
  Average Serum Concentration: 0.305 nM
  Maximum Serum Concentration: 4.58 nM
[6]; [17]
  Average Serum Concentration: 1.01 nM
  Maximum Serum Concentration: 1.94 nM
[6]; [18]
  Average Serum Concentration: 1.02 nM
  Maximum Serum Concentration: 60.7 nM
[6]; [13]
  Average Serum Concentration: 23.3 ng/g lipid
[6]; [14]
  Average Serum Concentration: 77 ng/g lipid
[6]; [15]
  Average Serum Concentration: 77.8 ng/g lipid
[6]; ref 5
  Maximum Serum Concentration: 350 ng/g lipid
[6]; ref 43
  Maximum Serum Concentration: 148 ng/g lipid
[6]; ref 52
  Maximum Serum Concentration: 4,640 ng/g lipid

## CC(C)C[C@@H](C=O)NC(=O)[C@H](CC(C)C)NC(=O)[C@H](CC(C)C)NC(=O)OCc1ccccc1 [MG132, reference compound] (Cbz-Leu-Leu-Leu-aldehyde)
DIO2 [1]; H4 cells, 10 µM
  increase in basal DIO2 activity: 73.5 ± 17.9%

## Oc1cc(Br)cc(Br)c1Oc1ccc(Br)cc1Br [6-OH-BDE-47]
DIO2 [1]; H4 cells
  lowest dose that significantly decreased DIO2 activity: 5,000 nM
DIO2 [1]; [19]
  decrease in DIO2 activity: 57.1 ± 11.4%
DIO2 [1]; [10]
  decrease in DIO2 activity: 45–80%
DIO2 [1]
  Significant DIO2 Effects in H4 Cells (%Ctrl): 57.1%
DIO2 mRNA; H4 cells, 5,000 nM, normalized to RPL13A
  DIO2 mRNA expression ratio relative to the control value of 1.0: 0.59 ± 0.08
Cultured cells [4]
  decrease in viability: 32.0 ± 8.2%
Cultured cells [5]
  membrane damage vs control: not significantly different from control
[6]; [20]
  Average Serum Concentration: 0.0022 nM
  Maximum Serum Concentration: 0.137 nM
[6]; [21]
  Average Serum Concentration: 0.13 nM
[6]; geometric mean or median, ref 36
  Average Serum Concentration: 0.17 ng/g lipid
[6]; [12]
  Average Serum Concentration: 9.9 ng/g lipid
[6]; geometric mean or median, ref 54
  Average Serum Concentration: 0.0131 nM
[6]; ref 36
  Maximum Serum Concentration: 10.8 ng/g lipid
[6]; ref 54
  Maximum Serum Concentration: 0.336 nM

## Oc1c(Br)ccc(Oc2ccc(Br)cc2Br)c1Br [3-OH-BDE-47]
DIO2 [1]; H4 cells
  lowest dose that significantly decreased DIO2 activity: ~1,000 nM
DIO2 [1]; H4 cells, 1,000 nM, 1 h exposure
  decrease in DIO2 activity: 71.1 ± 13.7%
DIO2 [1]; H4 cells, 1,000 nM, 6 h exposure
  decrease in DIO2 activity: 52.1 ± 8.5%
DIO2 [1]; H4 cells, 1,000 nM, 12 h exposure
  decrease in DIO2 activity: not significantly different from control
DIO2 [1]; [19]
  decrease in DIO2 activity: 68.2 ± 13.9%
DIO2 [1]; [10]
  decrease in DIO2 activity: 45–80%
DIO2 [1]
  Significant DIO2 Effects in H4 Cells (%Ctrl): 71.1%
DIO2 [3]
  concentrations at which DIO2 activity was inhibited: > 1 µM
DIO2 [3]; read-out: Ki for DIO2, calculated from IC50, measured T4 concentration and Km
  Ki: 1.6 µM
DIO2 mRNA; H4 cells
  DIO2 mRNA expression level vs control: not significantly different from control
Cultured cells [4]
  decrease in viability: 31.7 ± 7.8%
Cultured cells [5]
  membrane damage vs control: not significantly different from control
[6]; [21]
  Average Serum Concentration: 0.020 nM
[6]; [12]
  Average Serum Concentration: 1.6 ng/g lipid

B1: DIO2 (Homo sapiens) (protein)
chain: MGILSVDLLITLQILPVFFSNCLFLALYDSVILLKHVVLLLSRSKSTRGEWRRMLTSEGLRCVWKSFLLDAYKQVKLGEDAPNSSVVHVSSTEGGDNSGNGTQEKIAEGATCHLLDFASPERPLVVNFGSATUPPFTSQLPAFRKLVEEFSSVADFLLVYIDEAHPSDGWAIPGDSSLSFEVKKHQNQEDRCAAAQQLLERFSLPPQCRVVADRMDNNANIAYGVAFERVCIVQRQKIAYLGGKGPFSYNLQEVRHWLEKNFSKRUKKTRLAG
[8]
  Km: 3.49 ± 0.94 nM
  Vmax: 47.5 ± 2.9 fmol min^−1 mg protein^−1
